Source: publication PMC4893919 (Molecular cancer therapeutics, 2016)
“And” between values parts separate entries of the source, which are not always exact repeats. Identical values can stand only once. Like-named read-outs stand apart in the source and are kept apart here. Each block holds one compound with its values, some of them ahead of it.

Legend:
[1] = system: A375-R cells (acquired vemurafenib resistance); assay: MTT cell viability assay, A375-R; type: cell-based, human
[2] = system: Melanocyte (Normal cells); assay: MTT cell viability assay, normal melanocytes; type: cell-based; settings: read-out: IC50, Melanocyte (Normal cells); 24 h treatment, human cells
In short: (§1)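 Cells were seeded in 96-well plates overnight, then exposed to test compound for 24 h at concentrations up to 10 μM. Growth was read by MTT as OD570. Viability was expressed relative to vehicle (0.5% DMSO) set as 100%, and IC50 was derived from this.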

[3] = system: MeWo (No NRAS or BRAF mutation); assay: MTT cell viability assay, MeWo; type: cell-based; settings: read-out: IC50, MeWo (No NRAS or BRAF mutation); 24 h treatment, human cell line
In short: as §1

[4] = system: A375-R xenografts (acquired vemurafenib resistance); assay: A375-R xenograft tumor model; type: in vivo, NOD/SCID mice
In short: (§2)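 Female NOD/SCID mice, 6 weeks old, received 3×10^6 A375-R or A2058 cells subcutaneously in the flank. Treatment began at about 50 mm³ tumour volume, with 8 mice per randomised group. Doses were PLX4032 75 mg/kg/day and test compound 20 mg/kg every two days; combination arms alternated the two, each every two days. Tumour volume (a×b²×0.5) and body weight were recorded every three days. TGI used initial-to-final volume change versus vehicle.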

A375 cells [5] = assay: ROS measurement, A375; type: cell-based, human; settings: A375, 5 µM, 2 h
A375 (BRAF mutation) = assay: MTT cell viability assay, A375; type: cell-based, human
A375 cells [6] = assay: Colony formation assay, A375; type: cell-based, human; settings: for inhibition of colony formation: 21 days
In short: (§3)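 A375 or A375-R cells were grown in 24-well plates with treatment for 21 days, with drug-containing medium renewed every three days. Colonies were stained with 0.1% crystal violet in PBS. Dye was extracted with 20% acetic acid and absorbance read at 595 nm. Values are colony formation relative to control, n = 4.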

A375-R cells [7] = assay: ROS measurement, A375-R; type: cell-based, human; settings: 5 µM, 2 h
A375 cells [8] = assay: Apoptosis detection; type: cell-based, human; settings: A375, 72 h
In short: (§4)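 Cells were seeded in 6-well plates and exposed to vehicle or test compound for 72 h. Apoptotic cells were scored by Annexin V-FITC plus propidium iodide double staining and flow cytometry.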

SK-MEL-2 (NRAS mutation) = assay: MTT cell viability assay, SK-MEL-2; type: cell-based; settings: read-out: IC50, SK-MEL-2 (NRAS mutation); 24 h treatment, human cell line
In short: as §1

B16-F10 (NRAS mutation) = assay: MTT cell viability assay, B16-F10; type: cell-based; settings: read-out: IC50, B16-F10 (NRAS mutation); 24 h treatment, mouse cell line
In short: as §1

A375-R cells [9] = assay: Cell cycle analysis, A375-R; type: cell-based, human
In short: (§5)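 Cells were synchronised in medium with 1% FBS for 12 h, then given fresh 10% FBS medium with vehicle or test compound for 24 h. Adherent and floating cells were pooled, fixed overnight in ice-cold 70% ethanol at 4°C, and stained with propidium iodide/RNase A for 30 min at room temperature in the dark. Cells were then analysed by flow cytometry.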

A375-R cells [10] = assay: Colony formation assay, A375-R; type: cell-based, human; settings: 21 days
In short: as §3

A375 xenografts = assay: A375 xenograft tumor model; type: in vivo, NOD/SCID mice
In short: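 A375 cells (3×10^6) were injected subcutaneously into the flanks of 6-week-old female NOD/SCID mice. At about 50 mm³, mice were randomised, n = 8 per group. Dosing was PLX4032 20 mg/kg/day and test compound 20 mg/kg every two days. Combination arms alternated test compound (20 mg/kg every four days) with PLX4032 (20 mg/kg every two days). Volume (a×b²×0.5) was measured every three days. Tumours were dissected and weighed. TGI compared volume change with vehicle.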

A2058 (BRAF mutation) = assay: MTT cell viability assay, A2058; type: cell-based; settings: read-out: IC50, A2058 (BRAF mutation); 24 h treatment, human cell line
In short: as §1

A375 cells [11] = assay: Cell cycle analysis, A375; type: cell-based, human; settings: A375, 24 h
In short: as §5

metastatic melanoma = settings: cited from earlier work
[12] = system: A2058 xenografts (intrinsic vemurafenib resistance); assay: A2058 xenograft tumor model; type: in vivo, NOD/SCID mice; settings: 75 mg/kg/day, 24 doses in total
In short: as §2

A375-R cells [13] = assay: Apoptosis detection, A375-R; type: cell-based, human
In short: as §4

[14] = read-out: IC50, A375 (BRAF mutation), 24 h treatment, human cell line
[15] = 20 mg/kg/every two days, 12 doses in total
[16] = 20 mg/kg/day, 24 doses in total

SMILES: C=C(C)C(=O)O[C@H]1CC2=C[C@@H](C/C(C)=C/[C@H]3OC(=O)C(=C)[C@H]13)OC2=O [DET, deoxyelephantopin]
- inhibition of A375-R cell viability ([1]; 2 µM, 72 h): 65%
- IC50 [2]: > 10 µM
- IC50 [3]: > 10 µM
- tumor growth inhibition (TGI) ([4]; A375-R, 20 mg/kg/every two days, 12 doses in total): 31.2%
- increase of ROS level (A375 cells [5]): more than 2 fold
- inhibition of A375 cell viability (A375 (BRAF mutation); 2 µM, 72 h): 55%
- IC50 (A375 (BRAF mutation); [14]): 6 µM and 5.9 µM
- inhibition of colony formation (A375 cells [6]; 1 µM): 38%
- inhibition of colony formation (A375 cells [6]; 2.5 µM): 65%
- inhibition of colony formation (A375 cells [6]; 5 µM): 91%
- increase of ROS level (A375-R cells [7]): more than 2 fold
- apoptosis (A375 cells [8]): ≤ 67.8%
- IC50 (SK-MEL-2 (NRAS mutation)): > 10 µM
- IC50 (B16-F10 (NRAS mutation)): 6 ± 0.13 µM
- effect on cell-cycle distribution (A375-R cells [9]): G2/M-phase cell-cycle arrest
- effect on colony formation of A375-R cells (A375-R cells [10]): inhibited colony formation
- reduction of tumor mass (A375 xenografts; [15]): 47.5%
- tumor growth inhibition (TGI) (A375 xenografts; [15]): 71.0%
- IC50 (A2058 (BRAF mutation)): > 10 µM
- effect on cell-cycle distribution (A375 cells [11]): induced G2/M-phase arrest

SMILES: C=C1C(=O)OC2CC3=C[C@@H](C/C(C)=C/C(OC(C)=O)[C@H]12)OC3=O (stereo partly shown) [DETD-17]
- IC50 [2]: > 10 µM
- IC50 [3]: > 10 µM
- IC50 (A375 (BRAF mutation); [14]): > 10 µM
- IC50 (SK-MEL-2 (NRAS mutation)): > 10 µM
- IC50 (B16-F10 (NRAS mutation)): > 10 µM
- IC50 (A2058 (BRAF mutation)): > 10 µM

SMILES: C=C1C(=O)OC2CC3=C[C@@H](C/C(C)=C/C(OC(=O)c4ccc(C)cc4)[C@H]12)OC3=O (stereo partly shown) [DETD-33]
- IC50 [2]: > 10 µM
- IC50 [3]: 6.7 ± 0.22 µM
- IC50 (A375 (BRAF mutation); [14]): 2.9 ± 0.26 µM
- IC50 (SK-MEL-2 (NRAS mutation)): 5.9 ± 0.2 µM
- IC50 (B16-F10 (NRAS mutation)): 2.2 ± 0.29 µM
- IC50 (A2058 (BRAF mutation)): 4.2 ± 0.09 µM

SMILES: C=C1C(=O)OC2CC3=C[C@@H](C/C(C)=C/C(OC(=O)Cc4ccccc4)[C@H]12)OC3=O (stereo partly shown) [DETD-43]
- IC50 [2]: > 10 µM
- IC50 [3]: > 10 µM
- IC50 (A375 (BRAF mutation); [14]): 3.6 ± 0.25 µM
- IC50 (SK-MEL-2 (NRAS mutation)): 8.2 ± 0.27 µM
- IC50 (B16-F10 (NRAS mutation)): 7.4 ± 0.48 µM
- IC50 (A2058 (BRAF mutation)): 8.7 ± 0.33 µM

SMILES: CC(=O)N[C@@H](CS)C(=O)O [NAC, N-acetyl-L-cysteine, reference compound]
- effect on A375-R cell viability ([1]; 5 mM alone): did not affect
- effect on A375 cell viability (A375 (BRAF mutation); 5 mM alone): did not affect

SMILES: CCCS(=O)(=O)Nc1ccc(F)c(C(=O)c2c[nH]c3ncc(-c4ccc(Cl)cc4)cc23)c1F [PLX4032, vemurafenib, reference compound]
- IC50 ([1]; Homo sapiens, 72 h, read-out: IC50 on A375-R cells): 7.34 µM
- fold less sensitive, A375-R compared to parental cell line ([1]; IC50 A375-R vs A375): 100 fold
- average time to relapse after therapy (metastatic melanoma; melanoma patients): ≤ 7 months
- anti-tumor activity ([4]; A375-R xenograft, 75 mg/kg/day, 24 doses in total): no anti-tumor activity
- anti-tumor activity [12]: no anti-tumor activity
- IC50 (A375 (BRAF mutation); Homo sapiens, A-375, 72 h, read-out: IC50 on A375 cells): 0.07 µM
- inhibition at 0.1 µM (A375 cells [6]; Homo sapiens, A-375, 504 h, read-out: inhibition of colony formation): 55%
- apoptosis (A375-R cells [13]): no effect
- apoptosis (A375 cells [8]): 10.4%
- effect on cell-cycle distribution (A375-R cells [9]): no effect
- effect on colony formation of A375-R cells (A375-R cells [10]): no inhibitory effect
- reduction of tumor mass (A375 xenografts; [16]): 71.9%
- tumor growth inhibition (TGI) (A375 xenografts; [16]): 87.4%
- effect on cell-cycle distribution (A375 cells [11]): G1-phase cell-cycle arrest

SMILES: CN(C)/N=N/c1[nH]cnc1C(N)=O [dacarbazine]
- complete response (metastatic melanoma; metastatic melanoma): less than 5%

Second part, led by results:

- IC50 (A375 (BRAF mutation); [14]): > 10 µM
- IC50 (SK-MEL-2 (NRAS mutation)): > 10 µM
- IC50 (B16-F10 (NRAS mutation)): > 10 µM
SMILES: C=C1C(=O)OC2CC3=C[C@@H](C/C(C)=C/C(O)[C@H]12)OC3=O (stereo partly shown) [DETD-3]
- IC50 [2]: > 10 µM
- IC50 [3]: > 10 µM
- IC50 (A2058 (BRAF mutation)): > 10 µM

- IC50 (A375 (BRAF mutation); [14]): 4.1 ± 0.15 µM
- IC50 (SK-MEL-2 (NRAS mutation)): 7.8 ± 0.14 µM
- IC50 (B16-F10 (NRAS mutation)): 4.7 ± 0.03 µM
SMILES: C=C1C(=O)OC2CC3=C[C@@H](C/C(C)=C/C(OC(=O)/C(C)=C/CC)[C@H]12)OC3=O (stereo partly shown) [DETD-5]
- IC50 [2]: > 10 µM
- IC50 [3]: > 10 µM
- IC50 (A2058 (BRAF mutation)): 5.8 ± 0.08 µM

- IC50 (A375 (BRAF mutation); [14]): > 10 µM
- IC50 (SK-MEL-2 (NRAS mutation)): > 10 µM
- IC50 (B16-F10 (NRAS mutation)): 7.1 ± 0.09 µM
SMILES: C=C1C(=O)OC2CC3=C[C@@H](C/C(C)=C/C(OC(=O)C(C)CC)[C@H]12)OC3=O (stereo partly shown) [DETD-13]
- IC50 [2]: > 10 µM
- IC50 [3]: > 10 µM
- IC50 (A2058 (BRAF mutation)): > 10 µM

- IC50 (A375 (BRAF mutation); [14]): > 10 µM
- IC50 (SK-MEL-2 (NRAS mutation)): > 10 µM
- IC50 (B16-F10 (NRAS mutation)): 7.8 ± 0.28 µM
SMILES: C=C(CC)C(=O)OC1/C=C(\C)C[C@@H]2C=C(CC3OC(=O)C(=C)[C@@H]13)C(=O)O2 (stereo partly shown) [DETD-19]
- IC50 [2]: > 10 µM
- IC50 [3]: > 10 µM
- IC50 (A2058 (BRAF mutation)): > 10 µM

- IC50 (A375 (BRAF mutation); [14]): > 10 µM
- IC50 (SK-MEL-2 (NRAS mutation)): > 10 µM
- IC50 (B16-F10 (NRAS mutation)): > 10 µM
SMILES: C=C1C(=O)OC2CC3=C[C@@H](C/C(C)=C/C(OC(=O)/C=C/C)[C@H]12)OC3=O (stereo partly shown) [DETD-24]
- IC50 [2]: > 10 µM
- IC50 [3]: > 10 µM
- IC50 (A2058 (BRAF mutation)): > 10 µM

- IC50 (A375 (BRAF mutation); [14]): 4.3 ± 0.62 µM
- IC50 (SK-MEL-2 (NRAS mutation)): > 10 µM
- IC50 (B16-F10 (NRAS mutation)): 2.9 ± 0.78 µM
SMILES: C=C1C(=O)OC2CC3=C[C@@H](C/C(C)=C/C(OC(=O)c4ccccc4)[C@H]12)OC3=O (stereo partly shown) [DETD-31]
- IC50 [2]: > 10 µM
- IC50 [3]: > 10 µM
- IC50 (A2058 (BRAF mutation)): > 10 µM
